Our source for the IC50 values is ChEMBL document CHEMBL1125566, “N-methylcarbamate derivatives of ellipticine and olivacine with cytotoxic activity against four human lung cancer cell lines” (J Med Chem, 1992).

Type in all cases: functional, cell-based
Test [1] relates to NCI-H69. The test can be described thus: Cytotoxicity against H69 human lung cancer cell line. In short, it runs like this: (§1)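 SCLC floating cultures, grown in RPMI 1640 at 37 °C under 5% CO2, disaggregated by gentle pipetting, collected by sedimentation, and plated at 8000 cells/well. Drug (DMSO, then BSA and phosphate buffer dilutions) applied for 1 h, then centrifuged and washed twice with RPMI 1640. After 4 days at 37 °C, MTT was added for 4 h and formazan in DMSO read at 540 nm. IC50 is 50% growth inhibition.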

Test [2] relates to NCI-H460. The test can be described thus: Cytotoxicity against H 460 human lung cancer cell line. Put shortly: (§2)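 Non-SCLC adherent cells, grown in RPMI 1640 at 37 °C under 5% CO2, trypsinized, resuspended in RPMI-1640/2% FBS, and plated at 2500 cells/well. Drug (DMSO, then BSA and phosphate buffer dilutions) applied for 1 h, then centrifuged and washed twice. Cells were kept 4 days at 37 °C, given MTT for 4 h, formazan dissolved in DMSO, and read at 540 nm. IC50 is the concentration giving 50% growth inhibition.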

Test [3] relates to NCI-H358. The test can be described thus: Cytotoxicity against H 358 human lung cancer cell line. In short, it runs like this: as §2
The subject of test [4] is NCI-H417. The test can be described thus: Cytotoxicity against N 417 human lung cancer cell line. In short, it runs like this: as §1
Test [5] deals with NCI-H358. The test can be described thus: Compound was evaluated for inhibitory activity against H 358 human lung cancer cell line. In short, it runs like this: as §2
Test [6] relates to NCI-H460. The test can be described thus: Compound was evaluated for inhibitory activity against H 460 human lung cancer cell line. In short, it runs like this: as §2
Test [7] concerns NCI-H417. The test can be described thus: Compound was evaluated for inhibitory activity against N 417 human lung cancer cell line. Put shortly: as §1
Test [8] relates to NCI-H69. The test can be described thus: Compound was evaluated for inhibitory activity against H69 human lung cancer cell line. In short, it runs like this:
as §1

Bounds are passed on as bounds.

As for `CNC(=O)OCc1c2ccncc2c(C)c2c1[nH]c1ccc(OC)cc12`, the IC50 (in general, the concentration that inhibits the measured activity by half) in test [1] stood at 220 nM; in test [2], 60 nM; in test [3], 100 nM; in test [4], 90 nM.

Turning to `Cc1c2cnccc2c(CO)c2[nH]c3ccc(O)cc3c12`, the 50% inhibitory concentration (IC50) in test [1] turned out to be 1600 nM; in test [2], 950 nM; in test [3], 1500 nM; in test [4] it was 1800 nM.

Turning to `COc1ccc2[nH]c3c(C)c4ccnc(C=O)c4cc3c2c1`, the IC50 in test [5] was found to be 1500 nM; in test [6], 1800 nM; in test [7], 900 nM; in test [8] it was 1800 nM.

On to `CNC(=O)OCc1nccc2c(C)c3[nH]c4ccc(OC)cc4c3cc12`, for which the IC50 in test [1] is 140 nM; in test [2], 70 nM; in test [3], 110 nM; in test [4] it was 100 nM.

For the compound `CNC(=O)OCc1c2cnccc2c(C)c2[nH]c3ccc(OC)cc3c12`, the concentration for half-maximal inhibition (IC50) in test [1] is 170 nM; in test [2] it was 20 nM; in test [3], 90 nM; in test [4] it was 40 nM.

Take `COc1ccc2[nH]c3c(C)c4ccnc(CO)c4cc3c2c1`: the IC50 in test [1] is 1300 nM; in test [2], 1900 nM; in test [3] it was 1300 nM; in test [4] it was 1300 nM.

Consider `COc1ccc2[nH]c3c(C)c4ccnc(COC(C)=O)c4cc3c2c1`, for which the IC50 in test [1] was found to be 1400 nM; in test [2], 1700 nM; in test [3], 2000 nM; in test [4], 2800 nM.

For the compound `CNC(=O)OCc1c2ccncc2c(C)c2c1[nH]c1ccccc12`, the IC50 in test [1] came out at 860 nM; in test [2], 170 nM; in test [3] it was 190 nM; in test [4], 330 nM.

Take `Cc1c2ccncc2c(C)c2c1[nH]c1ccc(O)cc12`: the IC50 in test [1] is 1700 nM; in test [2], 2800 nM; in test [3] it was 5800 nM; in test [4], 3500 nM.

Regarding `Cc1nccc2c(C)c3[nH]c4ccccc4c3cc12`, the IC50 in test [5] was 2300 nM; in test [6], 1800 nM; in test [7], 3400 nM; in test [8], 1700 nM.

Take `COc1ccc2[nH]c3c(C)c4ccnc(C)c4cc3c2c1`: the IC50 amounted to 2100 nM in test [5], 2100 nM in test [6], 1800 nM in test [7] and 1200 nM in test [8].

Take `COc1cccc2c1C(=O)c1c(O)c3c(c(O)c1C2=O)C[C@@](O)(C(=O)CO)C[C@@H]3O[C@H]1C[C@H](N)[C@H](O)[C@H](C)O1` [DOXORUBICIN]: the IC50 came to 620 nM in test [5], 230 nM in test [6], 230 nM in test [7] and 870 nM in test [8].

Turning to `Cc1c2ccncc2c(C)c2c1[nH]c1ccccc12` [ELLIPTECINE], the IC50 in test [5] was determined as 200 nM; in test [6], 510 nM; in test [7] it was 870 nM; in test [8], 1800 nM.

On to `Cc1c2cc[n+](C)cc2c(C)c2c1[nH]c1ccc(O)cc12` [ELLIPTINIUM], for which the IC50 in test [5], in test [6], in test [7] and in test [8] was above 48000 nM each time.
